Data set [1] deals with T1, Farnesyl pyrophosphate synthase (Homo sapiens, UniProt P14324).
T1 sequence (P14324 whole entry): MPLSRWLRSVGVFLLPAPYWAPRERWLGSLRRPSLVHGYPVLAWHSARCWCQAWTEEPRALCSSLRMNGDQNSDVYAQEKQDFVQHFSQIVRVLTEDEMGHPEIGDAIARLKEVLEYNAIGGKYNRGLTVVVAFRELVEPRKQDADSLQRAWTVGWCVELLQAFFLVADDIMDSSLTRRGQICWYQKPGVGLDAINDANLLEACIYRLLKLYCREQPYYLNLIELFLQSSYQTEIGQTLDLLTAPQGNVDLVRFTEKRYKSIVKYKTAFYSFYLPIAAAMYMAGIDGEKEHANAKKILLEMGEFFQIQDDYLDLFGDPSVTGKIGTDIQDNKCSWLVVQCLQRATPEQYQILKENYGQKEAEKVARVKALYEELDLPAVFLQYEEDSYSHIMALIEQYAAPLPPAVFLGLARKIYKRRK
Put plainly: Inhibition of human FPPS.

For data set [2], the system named is Staphylococcus aureus. Briefly: Antibacterial activity against methicillin-resistant Staphylococcus aureus USA300 after 20 hrs by broth microdilution assay. The class given is functional. As to conditions: USA300, 20 h; call rule not given here. Summed up: (§1)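 Broth microdilution per CLSI in cation-adjusted Mueller Hinton broth. Compounds serially diluted, in triplicate. Incubation at 37 °C for at least 20 hours. MIC taken as the lowest concentration with no visible bacterial growth.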
For orientation: Dilution methods test growth across graded concentrations, often in twofold steps.

A short description of data set [3]: Selectivity index, ratio of toxic concentration for human HRT18 cells to MIC for methicillin-resistant Staphylococcus aureus. The class given is toxicity. The following applies: read-out: Selectivity Index.
Data set [4] can be described thus: Apparent permeability from apical to basolateral side in human Caco2 cells at 10 uM after 60 mins by LC-MS/MS analysis. The class given is ADME, cell-based. The following applies: caco-2, 1 h. The essentials:
(§2)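 Caco-2 monolayers were seeded at 1 × 10^5 cells/cm2 and differentiated for three weeks. Test article was at 10 μM (1% DMSO) in HBSS-MES pH 6.5 or HBSS-HEPES pH 7.4 and added to the donor side. Incubation ran 60 min (A→B) or 40 min (B→A), and receiver buffer was analysed by LC/MS/MS. Lucifer yellow and fluorescein checked monolayer integrity. Efflux ratio = Papp(B→A)/Papp(A→B).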
Background: Caco-2 cells form a polarised layer with tight junctions and transporters.

Data set [5] can be described thus: Terminal phase volume of distribution in Sprague-Dawley rat at 2 uM administered as single iv bolus dose by LC-MS/MS analysis. As to conditions: in vivo, read-out: Vbeta. The class given is ADME, organism-based. The essentials: (§3)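 Male naïve Sprague-Dawley rats (three animals) received an IV bolus of a 2 μM solution. EDTA-K2 blood was sampled over 12 h post dose. Plasma was protein-precipitated with acetonitrile and quantified by LC/MS/MS. Parameters came from two-compartmental pharmacokinetic analysis.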

In data set [6] the test system is Staphylococcus aureus. Put plainly: Ratio of MBC to MIC for vancomycin-resistant Staphylococcus aureus VRS11a. The class given is functional. The essentials:
(§4)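 MBC/MIC ratio. […] MBC by plating no-growth wells onto tryptic soy agar at 37 °C for at least 18 h; taken as the concentration giving 99.9% growth inhibition.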

Data set [7] deals with Rattus norvegicus. Put plainly: Half life in Sprague-Dawley rat at 2 uM administered as single iv bolus dose by LC-MS/MS analysis. The class given is ADME, organism-based. The following applies: in vivo. Summed up: as §3
Data set [8] concerns Staphylococcus aureus. Briefly: Ratio of MBC to MIC for methicillin-resistant Staphylococcus aureus NRS123 (USA400). The class given is functional. The essentials: as §4
The subject of data set [9] is Staphylococcus aureus. Briefly: Bactericidal activity against methicillin-resistant Staphylococcus aureus NRS119 up to 18 hrs by broth microdilution assay. The class given is functional. The following applies: NRS119, 18 h, read-out: MBC99.9.
Data set [10] has as its system Staphylococcus aureus. Put plainly: Bactericidal activity against methicillin-resistant Staphylococcus aureus USA300 up to 18 hrs by broth microdilution assay. The class given is functional. As to conditions: USA300, 18 h, read-out: MBC99.9.
The subject of a further data set is HRT-18 cell line. Put plainly: Cytotoxicity against human HRT18 cells assessed as reduction in cell viability up to 32 ug/ml after 2 hrs by MTS assay. The class given is cell-based. The following applies: hrt-18, 2 h. For orientation: Formazan colour is commonly taken as a measure of viable cells.
A further data set concerns Mus musculus. Briefly: Toxicity in wounded skin area of Balb/c mouse infected with methicillin-resistant Staphylococcus aureus USA300 at 2% administered topically twice daily for 5 consecutive days measured 12 hrs post last dose. The class given is organism-based. As to conditions: in vivo, topical_or_ocular. Summed up:
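Female Balb/c mice, 8 weeks old, n=5 per group. Intradermal injection of 40 μL of 1.32×10^9 CFU/mL USA300; a wound formed by ~66 h. Treated topically with a 2% suspension in petroleum jelly twice daily for 5 days; the vehicle group served as control. Wounds excised 12 h after the last dose, homogenized in PBS and plated on mannitol salt agar; sites also observed for redness and swelling.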

The subject of a further data set is J774. Put plainly: Cytotoxicity against mouse J774 cells assessed as reduction in cell viability up to 8 ug/ml after 24 hrs by MTS assay. As to conditions: j774, 24 h. The class given is cell-based. The essentials: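 J774 murine macrophages were grown in DMEM with 10% FBS at 37 °C, 5% CO2. Compounds were tested at 8, 16 and 32 μg/mL in triplicate for 24 h, with a DMSO-matched control. MTS was added for 4 h and absorbance read at 490 nm. Viability is given as % of DMSO control (mean ± SD); Student t-test with Holm-Sidak test.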

Data set [11] can be described thus: Induction of proton motive force collapse in Escherichia coli inverted membrane vesicle in presence of succinate/O2-driven PMF generation system by ACMA-based fluorescence assay. The class given is functional, cell membranes. The essentials: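 E. coli inverted membrane vesicles had proton motive force generated either by ATP or by succinate/O2. PMF collapse was followed as a dose response to give EC50, with CCCP as the reference uncoupler.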

Data set [12] relates to Rattus norvegicus. Briefly: Volume of distribution at steady state in Sprague-Dawley rat at 2 uM administered as single iv bolus dose by LC-MS/MS analysis. The class given is ADME, organism-based. The following applies: in vivo. The essentials: as §3
For data set [13], the system named is Staphylococcus aureus. Briefly: Antibacterial activity against methicillin-resistant Staphylococcus aureus NRS107 after 20 hrs by broth microdilution assay. The class given is functional. As to conditions: NRS107, 20 h. The essentials:
as §1

Data set [14] has as its system Staphylococcus aureus. Briefly: Ratio of MBC to MIC for methicillin-resistant Staphylococcus aureus USA300. The class given is functional. Summed up:
as §4

Data set [15] concerns Staphylococcus aureus. Briefly: Bactericidal activity against methicillin resistant vancomycin-resistant Staphylococcus aureus VRS12 up to 18 hrs by broth microdilution assay. The class given is functional. The following applies: VRS12, 18 h, read-out: MBC99.9. The essentials: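 MBC set up from the MIC plates. Aliquots from wells with no growth spotted onto tryptic soy agar and incubated at 37 °C for at least 18 hours. MBC taken as the lowest concentration giving 99.9% inhibition of bacterial growth.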

Data set [16] is described as follows: Efflux ratio of apparent permeability in human Caco2 cells at 10 uM after 60 mins by LC-MS/MS analysis. The class given is ADME, cell-based. As to conditions: caco-2, 1 h. Summed up:
as §2

Data set [17] can be described thus: Apparent permeability from basolateral to apical side in human Caco2 cells at 10 uM after 60 mins by LC-MS/MS analysis. The following applies: caco-2, 1 h. The class given is ADME, cell-based.
The subject of data set [18] is Staphylococcus aureus. Briefly: Antibacterial activity against methicillin-resistant Staphylococcus aureus USA300 infected in Caenorhabditis elegans AU37 assessed as reduction in bacterial burden at 20 ug/ml after 18 hrs relative to control. The class given is functional. Further details: scale not given: the % may be the effect or the level left. Summed up: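 L4-stage C. elegans AU37 infected on USA300 lawns for 6 h and washed with M9 buffer. 25–30 worms per well exposed to 20 μg/mL for 18 h, in triplicate. Worms then lysed and plated on TSA with 5 μg/mL nalidixic acid for 17 h at 37 °C. CFU per worm expressed as % reduction versus PBS.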

≈ marks a conversion by molar mass, not a printed value.

Turning to `C/C(=N\NC(=N)N)c1sc(-c2ccc(C#CC3CC3)cc2)nc1C`, the “inhibition (INH)” value in [1] is listed as “Not Active”. Besides, the minimal inhibitory concentration (MIC) in the data set on Staphylococcus aureus [2] and in the data set with Staphylococcus aureus [13] was 2 µg/mL (≈ 5.93 µM) throughout. For the same molecule, the selectivity ratio in data set [3] fell in the range of 7 to 31. In addition, the Papp in data set [4] is 0.05 ×10⁻⁶ cm/s; in data set [17] it was 0.35 ×10⁻⁶ cm/s. Besides, the Vd at 2 µM in [5] was 18.5 L. For the same molecule, the Ratio entry is reported as “<=3” in the data set on Staphylococcus aureus [6], “<=3” with Staphylococcus aureus [8], “<=3” in the data set with Staphylococcus aureus [14] and 69 in data set [16]. For the same molecule, in the data set on Rattus norvegicus [7], the t1/2 amounted to 4.43 h. In addition, the MBC was 2 µg/mL (≈ 5.93 µM) with Staphylococcus aureus [9], 4 µg/mL (≈ 11.9 µM) in the data set with Staphylococcus aureus [10] and 2 µg/mL (≈ 5.93 µM) in the data set on Staphylococcus aureus [15]. Moreover, the Activity result with HRT-18 cell line is given as “Non-Toxic”; in the data set with Mus musculus, “Non-Toxic”; in the data set on J774, “Non-Toxic”; in the data set with Staphylococcus aureus [18], 90%. In data set [11], the EC50 is 28 µM. This molecule also returned a Vdss in the data set with Rattus norvegicus [12] of 5.51 L.

As a reminder, the MIC is the lowest concentration found to suppress growth. The Papp is a coefficient for how fast a substance crosses the barrier. As usually defined, the EC50 is the concentration at which the effect is half-maximal. Usually Vdss stands for a proportionality between amount in the body and measured concentration, not a real space.
